Most compounds without a hit are left out; they make up all but 2.3% or so of the library.
TRPC6 act – mouse TRPC6 channel activation; Q61143; HEK293-TRPC6 membrane potential dye fluorescence; active compounds read high; B-score at 10 µM; hit rate 0.13% among 310,000; AID 2550;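 active = B-score of the integrated fluorescence ratio above library mean plus 3 SD, and starting fluorescence ratio within library mean plus 5 SD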;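 also: higher score means more depolarization so channel activation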
Target sequence (Q61143 whole entry, looked up): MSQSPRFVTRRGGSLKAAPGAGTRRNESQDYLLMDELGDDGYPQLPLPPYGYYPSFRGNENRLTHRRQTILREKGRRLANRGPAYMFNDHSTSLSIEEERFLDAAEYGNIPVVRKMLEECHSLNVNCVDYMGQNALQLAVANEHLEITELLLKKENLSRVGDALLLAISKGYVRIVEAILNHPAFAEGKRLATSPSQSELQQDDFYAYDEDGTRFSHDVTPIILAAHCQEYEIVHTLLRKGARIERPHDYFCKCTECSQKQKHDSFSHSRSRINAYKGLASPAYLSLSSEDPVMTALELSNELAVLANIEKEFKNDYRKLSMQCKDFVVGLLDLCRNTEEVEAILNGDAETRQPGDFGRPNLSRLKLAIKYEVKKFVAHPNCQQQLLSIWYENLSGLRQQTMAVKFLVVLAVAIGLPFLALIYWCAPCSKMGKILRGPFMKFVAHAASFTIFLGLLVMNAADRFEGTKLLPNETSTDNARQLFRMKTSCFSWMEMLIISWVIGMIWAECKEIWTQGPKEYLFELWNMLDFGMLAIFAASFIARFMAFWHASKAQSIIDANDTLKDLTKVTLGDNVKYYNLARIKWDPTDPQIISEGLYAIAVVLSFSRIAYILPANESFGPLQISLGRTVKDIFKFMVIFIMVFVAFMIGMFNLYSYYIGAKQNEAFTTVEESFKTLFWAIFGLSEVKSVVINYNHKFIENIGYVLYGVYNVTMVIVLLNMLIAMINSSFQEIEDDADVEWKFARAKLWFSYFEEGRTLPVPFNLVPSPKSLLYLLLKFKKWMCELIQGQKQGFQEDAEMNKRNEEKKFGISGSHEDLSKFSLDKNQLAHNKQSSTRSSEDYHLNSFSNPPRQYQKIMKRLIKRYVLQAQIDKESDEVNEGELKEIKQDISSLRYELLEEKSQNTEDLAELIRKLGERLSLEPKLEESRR
TRPC4 PAM – allosterically enhances the mouse TRPC4 cation channel | Q9QUQ5 | HEK293 TRPC4beta/mu-opioid, DAMGO EC20, Fluo-4 Ca2+ flux; active compounds read high | B-score at 10 µM | hit rate 0.42% among 310,000 | AID 2227;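 active = B-score of calcium response area above 5 SD of library B-scores, with initial fluorescence ratio within 5 SD of library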;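 also: B-score of integrated fluorescence ratio over time as area under calcium response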
TRPC6 inh – blocks the mouse TRPC6 cation channel; Q61143; HEK293-TRPC6, membrane potential dye, ACh-evoked depolarization; active compounds read low; B-score at 10 µM; hit rate 1.1% among 310,000;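 active = B-score under library mean minus 3 SD, initial fluorescence not abnormally high, positive integrated signal ratio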;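 also: B-score derived from integrated fluorescence ratio over the kinetic read; more negative B-score means stronger inhibition of depolarization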
TRPC4 block – inhibitors of mouse TRPC4 channel; Q9QUQ5; HEK293 TRPC4beta/mu-opioid, DAMGO-evoked Fluo4 calcium flux; active compounds read low; B-score at 10 µM; hit rate 0.39% among 300,000;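 active = B-score over 3 SD under the library average, no early fluorescence shift, positive overall ratio signal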
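Test system – stable TRPC4beta/mu-opioid receptor HEK293 cells · Probe or stimulus – DAMGO, a submaximal dose followed by a maximal one · Dosing – one concentration per compound · Signal – Fluo4 calcium fluorescence by kinetic imaging, 5 s 1 Hz baseline · Evaluation – per-well B score of integrated baseline-normalized Fluo4 ratio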
TRPC4 agonist – activators of mouse TRPC4 channel | HEK293 TRPC4beta/mu-opioid, Fluo4 calcium fluorescence; active compounds read high | B-score at 10 µM | hit rate 0.49% among 310,000;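 active = B-score above 5 SD of library B-scores, and initial fluorescence ratio not above library mean plus 5 SD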;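 also: positive B-score marks a calcium rise read as TRPC4 activation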
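Assay system: HEK293 cells stably co-expressing mouse TRPC4beta and mu-opioid receptor / Timing: Fluo4 dye loading 45 min at room temperature, 110 s recording / Signal: Fluo4 calcium-sensitive dye fluorescence, kinetic, 1 Hz baseline / Read-out: integrated baseline-normalised fluorescence ratio, converted to per-well B score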
TRPC4 spec 2 – mouse TRPC4 off-target activity of TRPC6 inhibitors, second screen | hit rate 42% among 920 | AID 2776 | inhibition, % at 10 µM | shares compounds with TRPC6 inh | HEK293 TRPC4/MOR, membrane potential dye fluorescence; channel activated by saturating DAMGO dose;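 active = compounds whose fluorescence signal differed from control wells by over 3 SD, either direction, in both duplicate plates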
TRPC4 spec – selectivity of TRPC6 inhibitors: effect on mouse TRPC4; shares compounds with TRPC6 inh; HEK293 TRPC4/mu-opioid, membrane potential fluorescence; activity change, negative = inhibition, % at 10 µM; hit rate 61% among 920;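 active = rise or fall in signal beyond 3 SD of buffer-only wells in both replicate plates, either sign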;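 also: integrated kinetic ratio of fluorescence range over baseline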
HEK293 MPD ctr 2-1 – second check of TRPC6 inhibitor effects in parental HEK293 cells | signal change vs control, % at 10 µM | shares compounds with TRPC6 inh | parental HEK293 membrane potential dye fluorescence; maximal acetylcholine challenge after compound addition | AID 2779 | hit rate 31% among 920;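 active = membrane potential signal moving either way by over 3 SD of the maximum-effect control, in both duplicate plates, meaning non-specific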
HEK293 MPD ctr-1 – parental HEK293 nonspecific activity of TRPC6 inhibitors; shares compounds with TRPC6 inh; parental HEK293 membrane potential dye fluorescence; membrane potential signal change, % at 10 µM; hit rate 60% among 920; AID 2780;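 active = membrane potential signal shifting up or down by more than 3 SD of buffer-only wells, on both duplicate plates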
HEK293 MPD ctr-2 – checks TRPC6 modulator effects in parental HEK293 cells | shares compounds with TRPC6 inh | membrane potential dye fluorescence | AID 488924 | membrane potential signal change, % at 10 µM | hit rate 51% among 2,400;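 active = membrane potential signal moves up or down beyond 5 SD from buffer-only wells, on both duplicate plates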
HEK293 MPD ctr 2-2 – second check of TRPC6 modulator effects in parental HEK293 cells. inhibition, % at 10 µM. shares compounds with TRPC6 inh. AID 488926. membrane potential dye fluorescence; after compound, maximal acetylcholine stimulation. hit rate 14% among 2,400;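 active = membrane potential signal drops by more than 5 SD from the mean control signal, in both duplicate plates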;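 also: plate controls were acetylcholine ECmax control wells for no effect and buffer only wells for full effect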
TRPC4/MOR mod – tests whether TRPC6 modulators also affect mouse TRPC4; shares compounds with TRPC6 inh; hit rate 69% among 2,400; HEK293 TRPC4/mu-opioid, membrane potential fluorescence; percent change from control (negative = decrease, positive = increase), % at 10 µM;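 active = membrane potential signal moved up or down beyond 5 SD of buffer control wells, in both duplicate plates, actives on both sides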;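 also: plate controls were assay buffer wells for no effect and DAMGO maximal-effect wells for full effect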
TRPC4 ctr inh 2 – second selectivity test of TRPC6 modulators against mouse TRPC4; hit rate 55% among 2,400; shares compounds with TRPC6 inh; HEK293 TRPC4/mu-opioid, membrane potential dye fluorescence; stimulated with maximal-effect DAMGO; inhibition, % at 10 µM;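 active = drop in membrane potential signal beyond 5 SD of the control wells in both duplicate plates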;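 also: TRPC4 counter screen for TRPC6 hits run under conditions tuned for TRPC6 not TRPC4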
TRPC6 inh conf – mouse TRPC6 inhibitor confirmation. shares compounds with TRPC6 inh. HEK293-TRPC6, membrane potential dye, ACh-evoked depolarization. inhibition, % at 10 µM. hit rate 43% among 3,300;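 active = fluorescence ratio falls more than 5 SD below the full-stimulation control mean, in both duplicate runs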;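 also: integrated fluorescence ratio of peak minus minimum over baseline after agonist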
TRPC6 act conf – mouse TRPC6 activator confirmation; HEK293-TRPC6 membrane potential dye fluorescence, FDSS; shares compounds with TRPC6 inh; hit rate 11% among 2,800; AID 488961; activation, % at 10 µM;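 active = ratio signal rise beyond 5 SD above unstimulated control wells' mean, seen in both duplicate runs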;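 also: plate controls were buffer EC0 wells for no effect and acetylcholine ECmax response for full effect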
An asterisk follows results filed as active; i = inactive; · = no result given.

SMILES | TRPC6 act | TRPC4 PAM | TRPC6 inh | TRPC4 block | TRPC4 agonist | TRPC4 spec 2 | TRPC4 spec | HEK293 MPD ctr 2-1 | HEK293 MPD ctr-1 | TRPC6 inh conf | TRPC6 act conf | others
Cc1nn2c(NCCCN(C)C)c3c(nc2c1-c1ccccc1)CCCC3 | i | i | -6.8* | i | i | 72%* | -19%* | i | -296%* | 63%* | i
CN1CCc2c1nc1ccccc1c2NC(=O)CN1CCCC1 | i | i | -6.5* | i | i | · | · | · | · | i | i | HEK293 MPD ctr-2=-278%*;HEK293 MPD ctr 2-2=i;TRPC4/MOR mod=-46%*;TRPC4 ctr inh 2=46%*
Cc1cc(C)n(-c2nc(NCCN(C)C)c3c4c(sc3n2)COC(C)(C)C4)n1 | i | i | -5.4* | i | i | · | · | · | · | i | i | HEK293 MPD ctr-2=i;HEK293 MPD ctr 2-2=i;TRPC4/MOR mod=-13%*;TRPC4 ctr inh 2=44%*
O=C(CN1CCN(CCN2C(=O)c3cccc4cccc(c34)C2=O)CC1)c1ccc(F)cc1 | i | i | i | i | i | · | · | · | · | · | ·
CCOC(=O)c1nc2cc3n(c(C)c-2c1C)C(C)C(C)=C3C (stereo not drawn) | i | i | -8.1* | i | i | 70%* | 7.3%* | -192%* | i | i | i
COc1ccc(C(=O)C(c2ccccc2)N2CCOCC2)cc1 (stereo not drawn) | i | i | i | i | i | · | · | · | · | · | ·
CC(Oc1ccc2c3c(c(=O)oc2c1)CCC3)C(=O)NC1CCN(Cc2ccccc2)CC1 (stereo not drawn) | i | i | -6.3* | i | i | · | · | · | · | 58%* | i | HEK293 MPD ctr-2=i;HEK293 MPD ctr 2-2=i;TRPC4/MOR mod=-14%*;TRPC4 ctr inh 2=74%*
Cc1cc(C)c(C#N)c(SCCN2CCOCC2)n1 | i | i | i | i | i | · | · | · | · | · | ·
Cc1cc(C)c(C(=O)c2ccc(C(=O)NC(C)(C)C)cc2)c(C)c1 | i | i | i | i | i | · | · | · | · | · | ·
CCCCN(C)CCCNC(=O)c1cn(CC)c2ccc(S(=O)(=O)N3CCc4ccccc4C3)cc2c1=O | i | i | -6.9* | i | i | 52%* | -18%* | i | -160%* | i | i
COc1ccc(C(=O)C2CCCN(Cc3cn(C)nc3-c3ccccc3)C2)cc1F (stereo not drawn) | i | i | i | i | i | · | · | · | · | · | ·
COc1cccc2c(C)cc(N3CCCCCC3)nc12 | i | i | -9.4* | i | i | · | · | · | · | 46%* | i | HEK293 MPD ctr-2=-262%*;HEK293 MPD ctr 2-2=i;TRPC4/MOR mod=-47%*;TRPC4 ctr inh 2=86%*
S=C1N(c2ccccc2)C(c2ccc(Cl)cc2)N2CCCN12 (stereo not drawn) | i | i | -8.7* | i | i | i | i | 30%* | i | 68%* | i

High-throughput results as filed in PubChem.
